This data set deals with MS2 coat protein. Briefly: apparent Kd, MS2 coat protein; higher = weaker binding; RNA-MaP array; FMN 200 µM where present. In short, it runs like this: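 Stalled E. coli RNA polymerase transcribed each design on Illumina sequencing-chip clusters. The clusters were titrated with SNAP-549-labelled MS2 coat protein, starting at 0.7 or 1.5 nM and doubling up to 3 µM, first without ligand and then with constant ligand, in 100 mM Tris-HCl pH 7.5, 80 mM KCl, 4 mM MgCl2, BSA, DTT, yeast tRNA and Tween-20. Green signal was normalised to red-channel RNA signal and to the control-cluster median Fmax. The apparent Kd is the median of filtered binding-curve fits made for each cluster.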

[1] abbreviates: designed as: OFF switch for flavin mononucleotide, no ligand.
Where [2] appears, read: ligand present: flavin mononucleotide, designed as: OFF switch for flavin mononucleotide.
Setting [3] is: designed as: ON switch for flavin mononucleotide, no ligand.
The mark [4] stands for this setting: ligand present: flavin mononucleotide, designed as: ON switch for flavin mononucleotide.

“AGAUUACGAGGAUAUCGAGUUUAGUACAUGAGGAUCACCCAUGUUAUCCAGGUCUCGUUUCGAGAAGGCGUGAUUC”: the apparent Kd (usually the concentration giving half-maximal binding under the conditions of the assay) by setting is: under setting [1], 256 nM; under setting [2], 92.3 nM.

As to “ACGUGUCGUGUAGGAUAUGACACAGGAAACUGGUCAGAAGGACAUGAGGAUCACCCAUGUAAAGUGUUUAAGGAUGACGUAUGC”, the “apparent Kd” value turned out to be 49.9 nM under setting [1] and 151 nM under setting [2].

In the case of “AGUGCCUCGAGAGGAUAUACAUGAGGAUCACCCAUGUAAGUAGAGGUGGAAACACCUCUACAAAUGUAGAAGGCUCGAGGCACA”, the “apparent Kd” value was found to be 18 nM under setting [1] and 52.2 nM under setting [2].

Take “CGCAACUCUUCUCAUGUAAACAUGAGGAUCACCCAUGUAAUGAGAAGGAGGAAGAAGAGAGAUUCCUAGGAUAUCAGAGUUGCG”: the “apparent Kd” value worked out at 5.41 nM under setting [1] and 5.52 nM under setting [2].

Consider “UUGUUAUAUGUAGGAUAUGCAUAUUAUUAUUAUGCAGAAGGACAUGAGGAUCACCCAUGUGUAUUAUUAUUAUAUAUUAUAUAU”, for which the “apparent Kd” value came to 23.2 nM under setting [1] and 33.2 nM under setting [2].

For the sequence “GGACAUUUACAGAAGGGCAAUUUAUUUAUUGAUUAUUUAGUUCUGUUUUGCAGGAUAUGUUUUACAUGAGGAUCACCCAUGUCC”, the “apparent Kd” value was found to be 66.8 nM under setting [3] and 36.2 nM under setting [4].

On to “UGAAAUCAUGUAGGAUAUGCAUGGCGAAGCUACGCAGAAGGACAUGAGGAUCACCCAUGUUCUAGCGUCUGAGUACAGAUGCAA”, for which the “apparent Kd” value is, setting by setting: under setting [1], 19.6 nM; under setting [2], 64.9 nM.

“ACAUGCGGAUGAGGAUAUUCAUUUAUGAGGAUAGAAGAAGGCAUACAUGAGGAUCACCCAUGUAUACGCAUGAGGAUCCCUUAC”: the “apparent Kd” value under setting [1] was determined as 39.1 nM and the “apparent Kd” value under setting [2] amounted to 41 nM.

In the case of “GUUUCGGGAGGAUAUGCGUGGAUUGUUCUCGUAUGUUGUUUACAUGAGGAUCACCCAUGUAGAAGGUCUGGAGC”, the “apparent Kd” value under setting [1] was 170 nM and the “apparent Kd” value under setting [2] stood at 136 nM.

As to “GUCGUUUCUGAGGAUAUUAUUUUUUUCGAUUGAUAAGAAGGCAGUACAUGAGGAUCACCCAUGUGGGUUGUCUG”, the “apparent Kd” value is, setting by setting: under setting [1], 30 nM; under setting [2], 97.3 nM.

As to “GUAGCAUACCGAGGAUAUUCAUAUAAUAAAUAAACAUGAGGAUCACCCAUGUGGCGAAAGCCUUGGGAGAAGGCGGAAUGCUAC”, the “apparent Kd” value under setting [3] was 647 nM and the “apparent Kd” value under setting [4] was 37.3 nM.

For the sequence “UGGAUGUAGGAGAAGGAGGACUUCAUGAGGAUCACCCAUGUGUUAGUACUUAGGAUAUUUGACAACAUGAGGAUCACCCAUGUC”, the “apparent Kd” value under setting [3] amounted to 138 nM and the “apparent Kd” value under setting [4] is 113 nM.

As for “ACAUGGAAGUAGAAGGGUAAUACUUUAGAAUGUACCAUUAGAUGAUGUUAUACAGGAUAUGCUAACAUGAGGAUCACCCAUGUG”, the “apparent Kd” value under setting [1] turned out to be 25.6 nM and the “apparent Kd” value under setting [2] was determined as 19.8 nM.

With “AGUUAAUAUCGAGGAUAUGUCUAGACACAUGAGGAUCACCCAUGUAUGUGUAUAGAAGGCAAAAUUAACAGCAUGUUACAUGCA”, the “apparent Kd” value reads like this: under setting [3], 30.6 nM; under setting [4], 24.9 nM.

As for “AGUAAGAUGCAGAAGGUGUCAGCGAGAGCUGCGACAUGAGGAUCACCCAUGUGUCGGUGACGACACAAGGAUAUGCAUCUUACA”, the “apparent Kd” value was found to be 407 nM under setting [3] and 227 nM under setting [4].

With “UGUUGUAUUACAGGAUAUCUGUUAUUUUUAUUUAGAGAAGGGUAUUCACAUGAGGAUCACCCAUGUAUAUACGAGGAAGUUGUG”, the “apparent Kd” value is, setting by setting: under setting [3], 57.3 nM; under setting [4], 61.4 nM.

Regarding “GGGUACAUCGGAGGAUAUCAUGUAAAUACAUGAGGAUCACCCAUGUCGAUGGAGACAUCGGAGAUUGAGAAGGCCGAUGUAUCG”, the “apparent Kd” value reads like this: under setting [3], 157 nM; under setting [4], 9.09 nM.

For “UAUAUAUAGGCAGGAUAUACAUGAAUAUAUAUAAUGUAGUAUGAUGUAACAUGAGGAUCACCCAUGUAGAAGGGCCAAUAUAUA”, the “apparent Kd” value was determined as 36.8 nM under setting [1] and 95.2 nM under setting [2].

With “AAUUUAAAGGGAGGAUAUACAUGAGGAUCACCCAUGUAAUAAUAUGAUAUUUUUUUUGUAUGAGUGUAGAAGGCCCAAAUAAAA”, the “apparent Kd” value by setting is: under setting [1], 51.6 nM; under setting [2], 61 nM.

Turning to “GUAGCUAUCGGAGGAUAUUCAUACCGGAUACGGACAUGAGGAUCACCCAUGUGCCGAAAGGCUUGGGAGAAGGCCGAUAGCUAC”, the “apparent Kd” value by setting is: under setting [3], 108 nM; under setting [4], 16.9 nM.

As to “UUAAAUCAUGUAGGAUAUGCAUGGCGAAGCUACGCAGAAGGACAUGAGGAUCACCCAUGUUAUAGCUUCCCAGUUCGGAGGCAA”, the “apparent Kd” value under setting [1] is 63.8 nM and the “apparent Kd” value under setting [2] amounted to 230 nM.

Regarding “AAUAUGAGCUGGUUUAAAUCCUAAACAUGAGGAUCACCCAUGUAGGAUAUCAGCACGAUAAGUGCUGAGAAGGACAUCCAGCUC”, the “apparent Kd” value under setting [1] came to 15.1 nM and the “apparent Kd” value under setting [2] was 15.2 nM.

In the case of “GAGGACUGUAAAUUAACUCAAAUACAUGAGGAUCACCCAUGUAAGGAUAUCGUCAGGAAUACUGACGAGAAGGUACAUCAGUCC”, the “apparent Kd” value is, setting by setting: under setting [1], 14.4 nM; under setting [2], 20 nM.

As for “AAGAUGCGGAUAGGAUAUGGAAAUUAAUAAAGACCAGAAGGAUUGGUCACACAACAUGAGGAUCACCCAUGUGUGUGUUGUGAA”, the “apparent Kd” value was found to be 13.6 nM under setting [1] and 10.6 nM under setting [2].

As to “UGCGAGCAGAUCGUCCGCUCACAUGAGGAUCACCCAUGUAGGAGAAGGCGCCAUGAAGGCAGCGGCGAGGAUAUCCUCGUGGGC”, the “apparent Kd” value is, setting by setting: under setting [1], 78 nM; under setting [2], 77.6 nM.

Consider “AUGCUUCACACAGGAUAUACAUGAGGAUCACCCAUGUGUCCACAGUAGCUGACACGAGCUACGCGGUAGAAGGGUGUGAAGCAU”, for which the “apparent Kd” value is, setting by setting: under setting [1], 18.5 nM; under setting [2], 61.2 nM.

For “AUAGCAUACCGAGGAUAUUCAUAUAAUAAAUAAACAUGAGGAUCACCCAUGUGGCGAAAGCCUAGGGAGAAGGCGGAAUGCUAA”, the “apparent Kd” value under setting [3] was determined as 218 nM and the “apparent Kd” value under setting [4] was 23.3 nM.

With “GAAUUUUUACAGAAGGUGUUUUACAUGAGGAUCACCCAUGUUUUAUUGUUUAAAUUUGUUAUUUACAAGGAUAUGUUCUAUUCU”, the “apparent Kd” value is 26.7 nM under setting [3] and 19.7 nM under setting [4].

Regarding “CGCAAGUCAGGAUAUUCGACUGGUAAAUCAGUGGAUCAGUAGGAGAAGGGACAUGAGGAUCACCCAUGUUUGUA”, the “apparent Kd” value is 27.8 nM under setting [1] and 30 nM under setting [2].

Take “GUCGGAAACGACAAAAGUAUGGAUCCAGAAGGCAUGAAACAUGAGGAUCACCCAUGUCAAAGACAUGAGGAUAUGGAUCCAUAC”: the “apparent Kd” value is, setting by setting: under setting [3], 4.06 nM; under setting [4], 3.19 nM.

“UGAUGUCGCGAGGAUAUCCAAGAGGACUUUCUGGGAGAAGGUGCGACAUGAGGAUCACCCAUGUCAUAAGGAGU”: the “apparent Kd” value was 109 nM under setting [1] and 287 nM under setting [2].

For the sequence “GCACAUGAUACAGGAUAUGUUUUGGAUUUUAUAUUCAGUUAUAUAAUAUUUACAGAAGGGUAUACAUGAGGAUCACCCAUGUGC”, the “apparent Kd” value came out at 61.1 nM under setting [1] and 30.8 nM under setting [2].

Take “CGCAACUCAGAUCUUUUGAACAUGAGGAUCACCCAUGUAUUGAGAAGGAGCUGGAAGAGAGACAGCUAGGAUAUCAGAGUUGCG”: the “apparent Kd” value came to 5.4 nM under setting [1] and 5.73 nM under setting [2].

For “UGGGUUUGUAGUUACAUCCCUACACAGGAUAUGGGUAGUUACAUGAGGAUCACCCAUGUUCGAACUCAGAAGGGUGGAUCGUUG”, the “apparent Kd” value is, setting by setting: under setting [3], 85.3 nM; under setting [4], 11.3 nM.

With “GCACGAGACUAAGGAUAUGGAGUGUCUACAUUAAACAUGAGGAUCACCCAUGUAGAGAGUACGAUUCAGAAGGUAGAGACGUGC”, the “apparent Kd” value reads like this: under setting [3], 48.6 nM; under setting [4], 22.1 nM.

Consider “CGCACUAUACAUGAGGAUCACCCAUGUUAAUAUGAGAUAGUCAGAAGGCAUUGUUUGAGAAAUUAUGAGGAUAUGAAUAGUGCG”, for which the “apparent Kd” value under setting [3] was 100 nM and the “apparent Kd” value under setting [4] was 23.7 nM.

Consider “CGUCUAUGCCAGAAGGCAUGAAACAUGAGGAUCACCCAUGUCAAAGACAUGAGGAUAUGGCAUAGACGAAAAGUGCGAAAGCAC”, for which the “apparent Kd” value runs as follows: under setting [3], 4.32 nM; under setting [4], 3.27 nM.

“UGAACAAUGUAGAAGGCCCAUAUUUAUAUAUAGGGAGGAUAUACAUGAGGAUCACCCAUGUAAAGAGCAAGAGGAUUUGACAGA”: the “apparent Kd” value is, setting by setting: under setting [1], 10.4 nM; under setting [2], 22.2 nM.

Take “GAGAUGUCAGGAUAUGUGUAAAGAAUAAAACAAAUAACAACACAGAAGGGACAUGAGGAUCACCCAUGUUACUC”: the “apparent Kd” value is, setting by setting: under setting [1], 24.9 nM; under setting [2], 54.6 nM.

In the case of “UCAUUUCAGUAAGGAUAUUAAAACAUGACGAUACAUGAGGAUCACCCAUGUUAAGAAGGUACUAAUACAUAUAAUGCAAUGUUC”, the “apparent Kd” value came to 16 nM under setting [1] and 15 nM under setting [2].

Turning to “GUCUUGUUAGGAUAUCUUACUUUUGCAUCAUAGUAACCAUUGGAGAAGGGACAUGAGGAUCACCCAUGUUUGGU”, the “apparent Kd” value was 34.6 nM under setting [1] and 30 nM under setting [2].

As for “AAUAUAAAGCAGAAGGCCUUAUUACAUGAGGAUCACCCAUGUAAUCGUGGGAGGAUAUGCAUGAUACAACUACGUAUCGUAGCA”, the “apparent Kd” value reads like this: under setting [3], 9.33 nM; under setting [4], 5.19 nM.

As to “CUGUAACAUGAGGAUCACCCAUGUCAGGAUAUCUAUCAUAGCAUCGAAAGAUGCGGGUAGAGAAGGGACUAUCC”, the “apparent Kd” value by setting is: under setting [1], 17 nM; under setting [2], 18.2 nM.

Take “GGACGCGUAGGAUAUGCAAUCGAAGUCGAGUUUUCUGGUGGACAUGAGGAUCACCCAUGUAGAAGGAUGUAGCA”: the “apparent Kd” value came out at 44.2 nM under setting [1] and 33.4 nM under setting [2].

“CAGGUCUGAGGAUAUCCAUCCUCCUACAUGAGGAUCACCCAUGUUUCCCUCUGGGUUUUCGGAGAAGGCAGUUUUU”: the “apparent Kd” value is 749 nM under setting [1] and 525 nM under setting [2].

Regarding “UGUAUAUAGGCAGGAUAUACAUGAAUAUAUAUGAUGUAGUAUGAUGUAACAUGAGGAUCACCCAUGUAGAAGGGCCAGUAUAUA”, the “apparent Kd” value was 45.3 nM under setting [1] and 129 nM under setting [2].

Regarding “UGAUCUAUGUAGAAGGCCCAUAUCUAUAUUUAGGGAGGAUAUACAUGAGGAUCACCCAUGUAUAGAGCGGGUGGACCCGUCACC”, the “apparent Kd” value by setting is: under setting [1], 26.7 nM; under setting [2], 62.1 nM.

The record behind these values is the EternaBench riboswitch data.
